Experiments:
Conditions in all cases: stereoisomer not certain
OR4F3 (Homo sapiens) = OR4F3 (Homo sapiens) (UniProt Q6IEY1)
Method in brief: (§1)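 Transient luciferase assays in mammalian cell lines were common, though methods varied by source. The values come from published papers and their supplementary material, with extra details from the original authors when needed. Responsive refers to a measured signal the original authors judged statistically different from baseline, and non-responsive (inactive) to the remainder.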

OR4F4 (Homo sapiens) = OR4F4 (Homo sapiens) (UniProt Q96R69)
Method in brief: as §1

OR4F5 (Homo sapiens) = OR4F5 (Homo sapiens) (UniProt Q8NH21)
Method in brief: as §1

OR4F6 (Homo sapiens) = OR4F6 (Homo sapiens) (UniProt Q8NGB9)
Method in brief: as §1

OR4K1 (Homo sapiens) = OR4K1 (Homo sapiens) (UniProt Q8NGD4)
Method in brief: as §1

OR4K13 (Homo sapiens) = OR4K13 (Homo sapiens) (UniProt Q8NH42)
Method in brief: as §1

OR4K14 (Homo sapiens) = OR4K14 (Homo sapiens) (UniProt Q8NGD5)
Method in brief: as §1

OR4K15 (Homo sapiens) = OR4K15 (Homo sapiens) (UniProt Q8NH41)
Method in brief: as §1

OR4K17 (Homo sapiens) = OR4K17 (Homo sapiens) (UniProt Q8NGC6)
Method in brief: as §1

OR4K2 (Homo sapiens) = OR4K2 (Homo sapiens) (UniProt Q8NGD2)
Method in brief: as §1

OR4K3 (Homo sapiens) = OR4K3 (Homo sapiens) (UniProt Q96R72)
Method in brief: as §1

OR4K5 (Homo sapiens) = OR4K5 (Homo sapiens) (UniProt Q8NGD3)
Method in brief: as §1

OR4L1 (Homo sapiens) = OR4L1 (Homo sapiens) (UniProt Q8NH43)
Method in brief: as §1

OR4M1 (Homo sapiens) = OR4M1 (Homo sapiens) (UniProt Q8NGD0)
Method in brief: as §1

OR4F5 T141A Q293R = test system: OR4F5 T141A Q293R
Method in brief: as §1

OR4K1 R304H = test system: OR4K1 R304H
Method in brief: as §1

OR4K2 = test system: OR4K2
Method in brief: as §1

OR4KF = test system: OR4KF
Method in brief: as §1

OR4KH = test system: OR4KH
Method in brief: as §1

OR4L1 = test system: OR4L1
Method in brief: as §1

Measured: odorant receptor agonist call;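 further: active if original authors judged signal statistically different from baseline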

Sequence of OR4K13 (Homo sapiens) (Q8NH42 whole entry): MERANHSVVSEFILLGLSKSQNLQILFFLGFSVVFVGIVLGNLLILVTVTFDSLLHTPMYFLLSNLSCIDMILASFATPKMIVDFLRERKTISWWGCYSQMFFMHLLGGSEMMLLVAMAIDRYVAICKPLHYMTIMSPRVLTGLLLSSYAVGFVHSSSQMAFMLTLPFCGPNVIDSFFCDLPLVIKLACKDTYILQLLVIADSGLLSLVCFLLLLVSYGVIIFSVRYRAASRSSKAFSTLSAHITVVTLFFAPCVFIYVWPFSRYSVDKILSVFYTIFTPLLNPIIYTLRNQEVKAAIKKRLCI
Sequence of OR4F3 (Homo sapiens) (Q6IEY1 whole entry): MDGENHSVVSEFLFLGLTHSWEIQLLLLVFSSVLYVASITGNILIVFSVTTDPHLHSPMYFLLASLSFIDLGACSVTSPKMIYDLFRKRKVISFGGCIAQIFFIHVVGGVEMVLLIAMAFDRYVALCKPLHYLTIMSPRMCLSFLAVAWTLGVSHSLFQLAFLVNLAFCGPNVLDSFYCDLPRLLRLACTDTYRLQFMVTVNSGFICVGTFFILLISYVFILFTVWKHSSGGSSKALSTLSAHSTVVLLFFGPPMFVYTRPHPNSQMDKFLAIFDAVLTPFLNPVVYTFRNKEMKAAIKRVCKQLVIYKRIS
Sequence of OR4M1 (Homo sapiens) (Q8NGD0 whole entry): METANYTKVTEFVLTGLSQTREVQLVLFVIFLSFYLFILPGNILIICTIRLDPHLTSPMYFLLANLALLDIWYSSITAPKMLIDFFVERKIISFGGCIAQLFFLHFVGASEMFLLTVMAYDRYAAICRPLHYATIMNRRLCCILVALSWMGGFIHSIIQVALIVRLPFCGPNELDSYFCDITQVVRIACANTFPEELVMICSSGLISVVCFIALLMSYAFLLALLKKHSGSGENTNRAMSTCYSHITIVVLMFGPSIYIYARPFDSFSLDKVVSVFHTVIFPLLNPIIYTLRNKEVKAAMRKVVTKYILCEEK
Sequence of OR4F4 (Homo sapiens) (Q96R69 whole entry): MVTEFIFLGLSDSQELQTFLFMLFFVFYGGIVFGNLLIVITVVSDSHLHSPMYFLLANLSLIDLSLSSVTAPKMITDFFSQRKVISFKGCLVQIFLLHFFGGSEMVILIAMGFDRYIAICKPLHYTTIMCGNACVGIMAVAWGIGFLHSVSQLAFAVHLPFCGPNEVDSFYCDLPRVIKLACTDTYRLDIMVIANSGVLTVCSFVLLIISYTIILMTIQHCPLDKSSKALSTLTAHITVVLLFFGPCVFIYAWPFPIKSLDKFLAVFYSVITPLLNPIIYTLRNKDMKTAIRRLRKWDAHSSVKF
Sequence of OR4K5 (Homo sapiens) (Q8NGD3 whole entry): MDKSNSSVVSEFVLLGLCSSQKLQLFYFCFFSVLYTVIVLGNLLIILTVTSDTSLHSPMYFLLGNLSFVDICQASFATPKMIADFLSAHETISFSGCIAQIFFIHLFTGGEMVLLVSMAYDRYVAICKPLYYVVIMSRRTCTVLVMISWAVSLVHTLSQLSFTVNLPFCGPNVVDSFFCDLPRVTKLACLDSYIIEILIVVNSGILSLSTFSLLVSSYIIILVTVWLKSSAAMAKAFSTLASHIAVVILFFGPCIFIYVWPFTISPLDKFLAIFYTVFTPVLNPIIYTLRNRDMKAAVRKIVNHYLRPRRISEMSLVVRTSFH
Sequence of OR4L1 (Homo sapiens) (Q8NH43 whole entry): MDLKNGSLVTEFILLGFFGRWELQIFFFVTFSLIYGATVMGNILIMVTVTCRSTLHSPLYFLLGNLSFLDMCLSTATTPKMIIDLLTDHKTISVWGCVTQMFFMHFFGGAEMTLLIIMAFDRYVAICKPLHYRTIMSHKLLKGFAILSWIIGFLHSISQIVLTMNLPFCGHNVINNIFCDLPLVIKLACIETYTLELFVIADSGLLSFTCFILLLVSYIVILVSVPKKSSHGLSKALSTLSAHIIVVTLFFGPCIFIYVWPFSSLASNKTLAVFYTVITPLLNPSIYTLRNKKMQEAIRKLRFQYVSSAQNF
Sequence of OR4K1 (Homo sapiens) (Q8NGD4 whole entry): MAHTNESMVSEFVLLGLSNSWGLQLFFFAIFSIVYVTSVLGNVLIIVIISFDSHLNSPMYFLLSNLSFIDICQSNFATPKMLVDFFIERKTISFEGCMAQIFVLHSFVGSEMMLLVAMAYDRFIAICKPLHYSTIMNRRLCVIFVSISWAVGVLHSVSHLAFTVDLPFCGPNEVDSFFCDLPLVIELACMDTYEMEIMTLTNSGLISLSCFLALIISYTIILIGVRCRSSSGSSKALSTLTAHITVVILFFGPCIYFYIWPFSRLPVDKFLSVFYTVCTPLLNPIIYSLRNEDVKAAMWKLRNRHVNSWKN
Sequence of OR4K14 (Homo sapiens) (Q8NGD5 whole entry): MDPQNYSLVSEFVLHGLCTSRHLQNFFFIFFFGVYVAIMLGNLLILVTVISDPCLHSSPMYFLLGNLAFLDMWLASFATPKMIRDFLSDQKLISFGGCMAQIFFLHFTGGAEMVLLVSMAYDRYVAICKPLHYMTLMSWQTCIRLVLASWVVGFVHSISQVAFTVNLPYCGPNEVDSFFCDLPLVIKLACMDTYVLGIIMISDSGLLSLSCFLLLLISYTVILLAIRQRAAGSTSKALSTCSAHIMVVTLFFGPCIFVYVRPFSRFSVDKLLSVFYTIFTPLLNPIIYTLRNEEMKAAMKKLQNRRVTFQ
Sequence of OR4F6 (Homo sapiens) (Q8NGB9 whole entry): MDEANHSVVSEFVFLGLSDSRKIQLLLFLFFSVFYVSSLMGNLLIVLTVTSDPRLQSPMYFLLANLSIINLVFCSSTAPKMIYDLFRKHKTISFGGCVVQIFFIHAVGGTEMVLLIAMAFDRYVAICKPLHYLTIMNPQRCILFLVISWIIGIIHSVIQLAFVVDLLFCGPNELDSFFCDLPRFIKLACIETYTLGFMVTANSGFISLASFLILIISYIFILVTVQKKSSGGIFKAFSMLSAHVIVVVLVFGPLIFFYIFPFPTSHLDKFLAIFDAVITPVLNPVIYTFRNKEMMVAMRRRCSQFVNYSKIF
Sequence of OR4F5 (Homo sapiens) (Q8NH21 whole entry): as the sequence (Q96R69 whole entry) above, with A141T, P160L, C221R, R293Q counted along it
Sequence of OR4K2 (Homo sapiens) (Q8NGD2 whole entry): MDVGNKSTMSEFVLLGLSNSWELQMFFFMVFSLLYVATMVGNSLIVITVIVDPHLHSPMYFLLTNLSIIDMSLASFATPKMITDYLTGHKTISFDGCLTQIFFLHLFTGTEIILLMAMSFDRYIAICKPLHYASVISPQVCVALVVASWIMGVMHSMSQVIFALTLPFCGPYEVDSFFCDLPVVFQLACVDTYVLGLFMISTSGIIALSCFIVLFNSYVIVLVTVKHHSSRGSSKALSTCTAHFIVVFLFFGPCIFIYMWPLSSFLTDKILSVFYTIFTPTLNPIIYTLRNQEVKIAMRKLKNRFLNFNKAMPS
Sequence of OR4K15 (Homo sapiens) (Q8NH41 whole entry): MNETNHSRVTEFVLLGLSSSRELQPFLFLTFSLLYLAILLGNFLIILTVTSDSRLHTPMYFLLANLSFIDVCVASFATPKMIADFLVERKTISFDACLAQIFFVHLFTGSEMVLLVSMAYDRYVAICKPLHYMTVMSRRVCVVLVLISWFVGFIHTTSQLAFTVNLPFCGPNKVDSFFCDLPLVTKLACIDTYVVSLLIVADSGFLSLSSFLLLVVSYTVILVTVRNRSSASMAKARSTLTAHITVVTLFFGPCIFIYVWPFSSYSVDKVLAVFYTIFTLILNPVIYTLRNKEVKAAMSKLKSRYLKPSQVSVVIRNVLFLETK
Sequence of OR4L1 (as listed by the source): as the sequence (Q8NH43 whole entry) above, with R52S counted along it
Sequence of OR4K3 (Homo sapiens) (Q96R72 whole entry): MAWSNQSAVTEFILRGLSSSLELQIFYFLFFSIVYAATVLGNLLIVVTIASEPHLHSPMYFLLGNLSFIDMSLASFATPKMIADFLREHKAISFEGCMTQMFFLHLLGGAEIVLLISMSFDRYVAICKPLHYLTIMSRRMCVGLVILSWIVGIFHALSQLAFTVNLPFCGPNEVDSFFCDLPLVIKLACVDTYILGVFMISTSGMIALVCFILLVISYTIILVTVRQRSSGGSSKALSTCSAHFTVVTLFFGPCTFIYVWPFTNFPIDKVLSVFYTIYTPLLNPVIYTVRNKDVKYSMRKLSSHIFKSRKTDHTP
Sequence of OR4K2 (as listed by the source): as the sequence (Q8NGD2 whole entry) above, with N307I counted along it
Sequence of OR4K1 R304H (as listed by the source, stated change not applied): as the sequence (Q8NGD4 whole entry) above, with R304H counted along it
Sequence of OR4KH (as listed by the source): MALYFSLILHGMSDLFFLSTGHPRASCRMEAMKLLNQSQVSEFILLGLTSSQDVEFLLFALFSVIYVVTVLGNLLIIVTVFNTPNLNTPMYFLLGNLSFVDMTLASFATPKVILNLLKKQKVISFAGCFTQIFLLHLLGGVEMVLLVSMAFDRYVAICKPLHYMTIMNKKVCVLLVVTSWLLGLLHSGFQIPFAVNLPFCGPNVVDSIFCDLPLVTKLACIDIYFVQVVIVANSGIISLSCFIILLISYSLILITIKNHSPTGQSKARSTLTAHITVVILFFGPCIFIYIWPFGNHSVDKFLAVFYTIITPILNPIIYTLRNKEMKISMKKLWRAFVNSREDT
Sequence of OR4K17 (Homo sapiens) (Q8NGC6 as listed by the source): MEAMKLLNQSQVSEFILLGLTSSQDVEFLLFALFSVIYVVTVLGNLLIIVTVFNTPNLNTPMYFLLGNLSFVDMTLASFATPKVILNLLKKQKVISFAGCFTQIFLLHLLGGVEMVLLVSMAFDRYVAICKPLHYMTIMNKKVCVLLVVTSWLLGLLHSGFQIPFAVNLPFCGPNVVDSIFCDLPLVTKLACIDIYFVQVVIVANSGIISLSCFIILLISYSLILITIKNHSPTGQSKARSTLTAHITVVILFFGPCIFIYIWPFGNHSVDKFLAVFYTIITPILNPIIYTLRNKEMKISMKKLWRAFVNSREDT

Cc1c([N+](=O)[O-])c(C)c([N+](=O)[O-])c(C(C)(C)C)c1[N+](=O)[O-]
inactive: OR4F3 (Homo sapiens) | OR4F4 (Homo sapiens) | OR4F5 (Homo sapiens) | OR4F6 (Homo sapiens) | OR4K1 (Homo sapiens) | OR4K13 (Homo sapiens) | OR4K14 (Homo sapiens) | OR4K15 (Homo sapiens) | OR4K17 (Homo sapiens) | OR4K2 (Homo sapiens) | OR4K3 (Homo sapiens) | OR4K5 (Homo sapiens) | OR4L1 (Homo sapiens) | OR4M1 (Homo sapiens)

C=CCOC(=O)Cc1ccccc1
inactive: OR4F3 (Homo sapiens) | OR4F4 (Homo sapiens) | OR4F5 (Homo sapiens) | OR4F5 T141A Q293R | OR4F6 (Homo sapiens) | OR4K1 (Homo sapiens) | OR4K1 R304H | OR4K13 (Homo sapiens) | OR4K14 (Homo sapiens) | OR4K2 (Homo sapiens) | OR4K2 | OR4K5 (Homo sapiens) | OR4KF | OR4KH | OR4L1 (Homo sapiens) | OR4L1 | OR4M1 (Homo sapiens)

— the M2OR odorant receptor database
